In ChEMBL document CHEMBL1155876 (J Med Chem, 2008):

Legend:
MCF7 = assay: Antiproliferative activity against human MCF7 cells; type: functional, cell-based
Procedure, shortened: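 HCT116, HT29 or MCF7 cells were seeded on day 0 in 1:1 Ham's F12/DMEM-high glucose with 10% FBS and 2 mM L-glutamine, then kept overnight at 37 °C in 5% CO2. On day 1, inhibitor in DMSO, diluted 20-fold in serum- and glutamine-free medium, was added. Viability was read on day 4 as total ATP by CellTiter-Glo luminescence.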

HCT-116 [1] = assay: Antiproliferative activity against human HCT116 cells
MOLT-4 = assay: Cell cycle arrested in human MOLT4 cells assessed as accumulation at G2/M phase after 24 hrs; type: functional, cell-based; conditions: MOLT-4, 24 h
Procedure, shortened: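 MOLT-4 leukemia cells were exposed to 3-fold serial dilutions for 24 h at 37 °C. Cells were then resuspended in Tris pH 7.4/NaCl buffer containing 0.2% BSA and 0.1% NP-40, and treated on ice for 30 min with 60 U/mL RNase A and 20 µg/mL propidium iodide. DNA content was measured by FACS.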

HCT-116 [2] = assay: Antitumor activity in human HCT116 cells xenografted athymic mouse assessed as growth inhibition at 1 mg/kg, po qd; type: functional; conditions: read-out: TGI
[3] = biological target: Serine/threonine-protein kinase Nek2 (Homo sapiens) (UniProt P51955); assay: Inhibition of NEK2 at assessed as residual enzyme activity at 1 uM
[4] = biological target: Serine/threonine-protein kinase PLK3 (Homo sapiens) (UniProt Q9H4B4); assay: Inhibition of Plk3 at assessed as residual enzyme activity at 1 uM
HCT-116 [5] = assay: Antitumor activity in human HCT116 cells xenografted athymic mouse assessed as growth inhibition at 5 mg/kg, po qd; type: functional; conditions: read-out: TGI
[6] = biological target: Tyrosine-protein kinase ABL1 (Homo sapiens) (UniProt P00519); assay: Inhibition of human Abl assessed as residual enzyme activity at 0.1 uM
[7] = biological target: ALK tyrosine kinase receptor (Homo sapiens) (UniProt Q9UM73); assay: Inhibition of human ALK assessed as residual enzyme activity at 0.1 uM
Homo sapiens [8] = organism: Homo sapiens; assay: Inhibition of human ALK4 assessed as residual enzyme activity at 0.1 uM
[9] = biological target: NUAK family SNF1-like kinase 1 (Homo sapiens) (UniProt O60285); assay: Inhibition of human ARK5 kinase assessed as residual enzyme activity at 0.1 uM
[10] = biological target: Tyrosine-protein kinase Blk (Homo sapiens) (UniProt P51451); assay: Inhibition of human Blk kinase assessed as residual enzyme activity at 0.1 uM
[11] = biological target: Tyrosine-protein kinase BTK (Homo sapiens) (UniProt Q06187); assay: Inhibition of human BTK kinase assessed as residual enzyme activity at 0.1 uM
[12] = biological target: Casein kinase I isoform delta (Homo sapiens) (UniProt P48730); assay: Inhibition of human CK1delta kinase assessed as residual enzyme activity at 0.1 uM
[13] = biological target: RAF proto-oncogene serine/threonine-protein kinase (Homo sapiens) (UniProt P04049); assay: Inhibition of human c-RAF assessed as residual enzyme activity at 0.1 uM
[14] = biological target: Death-associated protein kinase 1 (Homo sapiens) (UniProt P53355); assay: Inhibition of human DAPK1 kinase assessed as residual enzyme activity at 0.1 uM
[15] = biological target: Discoidin domain-containing receptor 2 (Homo sapiens) (UniProt Q16832); assay: Inhibition of human DDR2 kinase assessed as residual enzyme activity at 0.1 uM
[16] = biological target: Myotonin-protein kinase (Homo sapiens) (UniProt Q09013); assay: Inhibition of human DMPK assessed as residual enzyme activity at 0.1 uM
[17] = biological target: Dual specificity tyrosine-phosphorylation-regulated kinase 2 (Homo sapiens) (UniProt Q92630); assay: Inhibition of human DYRK2 kinase assessed as residual enzyme activity at 0.1 uM
[18] = biological target: Epidermal growth factor receptor (Homo sapiens) (UniProt P00533); assay: Inhibition of human EGFR kinase assessed as residual enzyme activity at 0.1 uM
[19] = biological target: Ephrin type-B receptor 1 (Homo sapiens) (UniProt P54762); assay: Inhibition of human EphB1 kinase assessed as residual enzyme activity at 0.1 uM
[20] = biological target: Ephrin type-B receptor 4 (Homo sapiens) (UniProt P54760); assay: Inhibition of human EphB4 kinase assessed as residual enzyme activity at 0.1 uM
[21] = biological target: Homeodomain-interacting protein kinase 2 (Homo sapiens) (UniProt Q9H2X6); assay: Inhibition of human HIPK2 kinase assessed as residual enzyme activity at 0.1 uM
[22] = biological target: Inhibitor of nuclear factor kappa-B kinase subunit beta (Homo sapiens) (UniProt O14920); assay: Inhibition of human IKK-beta kinase assessed as residual enzyme activity at 0.1 uM
[23] = biological target: Mitogen-activated protein kinase 8 (Homo sapiens) (UniProt P45983); assay: Inhibition of human JNK1alpha1 assessed as residual enzyme activity at 0.1 uM
[24] = biological target: Tyrosine-protein kinase Lyn (Homo sapiens) (UniProt P07948); assay: Inhibition of human Lyn kinase assessed as residual enzyme activity at 0.1 uM
[25] = biological target: Dual specificity mitogen-activated protein kinase kinase 6 (Homo sapiens) (UniProt P52564); assay: Inhibition of human MKK6 assessed as residual enzyme activity at 0.1 uM
[26] = biological target: Myosin light chain kinase, smooth muscle (Homo sapiens) (UniProt Q15746); assay: Inhibition of human MLCK kinase assessed as residual enzyme activity at 0.1 uM
[27] = biological target: Ribosomal protein S6 kinase alpha-5 (Homo sapiens) (UniProt O75582); assay: Inhibition of human MSK1 kinase assessed as residual enzyme activity at 0.1 uM
[28] = biological target: Serine/threonine-protein kinase Nek6 (Homo sapiens) (UniProt Q9HC98); assay: Inhibition of human NEK6 kinase assessed as residual enzyme activity at 0.1 uM
[29] = biological target: Platelet-derived growth factor receptor alpha (Homo sapiens) (UniProt P16234); assay: Inhibition of human PDGFRalpha assessed as residual enzyme activity at 0.1 uM
[30] = biological target: Platelet-derived growth factor receptor beta (Homo sapiens) (UniProt P09619); assay: Inhibition of human PDGFRbeta kinase assessed as residual enzyme activity at 0.1 uM
Homo sapiens [31] = organism: Homo sapiens; assay: Inhibition of human PKA assessed as residual enzyme activity at 0.1 uM
[32] = biological target: Protein kinase C theta type (Homo sapiens) (UniProt Q04759); assay: Inhibition of human PKCtheta kinase assessed as residual enzyme activity at 0.1 uM
Homo sapiens [33] = organism: Homo sapiens; assay: Inhibition of human PKG1alpha kinase assessed as residual enzyme activity at 0.1 uM
[34] = biological target: Mitogen-activated protein kinase 14 (Homo sapiens) (UniProt Q16539); assay: Inhibition of human SAPK2a kinase assessed as residual enzyme activity at 0.1 uM
[35] = biological target: SRSF protein kinase 1 (Homo sapiens) (UniProt Q96SB4); assay: Inhibition of human SRPK1 kinase assessed as residual enzyme activity at 0.1 uM
[36] = biological target: Tyrosine-protein kinase ZAP-70 (Homo sapiens) (UniProt P43403); assay: Inhibition of human ZAP70 kinase assessed as residual enzyme activity at 0.1 uM
Homo sapiens [37] = organism: Homo sapiens; assay: Inhibition of human PKBalpha assessed as residual enzyme activity at 0.1 uM

Chain of Tyrosine-protein kinase ABL1 (Homo sapiens) (P00519 whole entry): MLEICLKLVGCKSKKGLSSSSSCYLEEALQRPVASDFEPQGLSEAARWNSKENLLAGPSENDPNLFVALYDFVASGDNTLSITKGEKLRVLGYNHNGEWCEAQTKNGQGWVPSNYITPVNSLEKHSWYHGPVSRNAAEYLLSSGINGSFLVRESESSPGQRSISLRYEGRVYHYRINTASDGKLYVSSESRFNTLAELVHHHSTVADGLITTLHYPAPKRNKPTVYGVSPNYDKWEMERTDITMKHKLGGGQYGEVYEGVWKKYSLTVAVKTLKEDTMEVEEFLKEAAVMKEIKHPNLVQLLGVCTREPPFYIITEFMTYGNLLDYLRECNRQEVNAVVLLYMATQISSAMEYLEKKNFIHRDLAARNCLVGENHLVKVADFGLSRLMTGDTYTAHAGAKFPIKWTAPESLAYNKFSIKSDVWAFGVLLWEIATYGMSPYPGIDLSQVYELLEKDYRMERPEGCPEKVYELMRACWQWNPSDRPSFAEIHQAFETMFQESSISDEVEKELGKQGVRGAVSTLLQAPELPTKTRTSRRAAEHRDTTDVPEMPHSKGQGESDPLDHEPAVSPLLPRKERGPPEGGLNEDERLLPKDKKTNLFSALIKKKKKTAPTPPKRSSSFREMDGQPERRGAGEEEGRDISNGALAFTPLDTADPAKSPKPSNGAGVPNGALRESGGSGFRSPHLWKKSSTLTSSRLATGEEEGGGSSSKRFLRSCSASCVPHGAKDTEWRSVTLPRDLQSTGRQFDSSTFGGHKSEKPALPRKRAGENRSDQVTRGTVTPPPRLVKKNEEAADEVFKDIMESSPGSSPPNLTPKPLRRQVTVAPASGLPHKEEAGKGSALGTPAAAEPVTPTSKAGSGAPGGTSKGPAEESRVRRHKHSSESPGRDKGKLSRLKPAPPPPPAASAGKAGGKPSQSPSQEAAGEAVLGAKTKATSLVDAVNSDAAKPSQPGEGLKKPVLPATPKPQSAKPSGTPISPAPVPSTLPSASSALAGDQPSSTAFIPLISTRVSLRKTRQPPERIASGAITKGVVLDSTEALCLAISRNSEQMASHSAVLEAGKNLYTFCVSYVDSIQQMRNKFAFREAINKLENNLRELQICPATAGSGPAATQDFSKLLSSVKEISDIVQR
Chain of Serine/threonine-protein kinase Nek6 (Homo sapiens) (Q9HC98 whole entry): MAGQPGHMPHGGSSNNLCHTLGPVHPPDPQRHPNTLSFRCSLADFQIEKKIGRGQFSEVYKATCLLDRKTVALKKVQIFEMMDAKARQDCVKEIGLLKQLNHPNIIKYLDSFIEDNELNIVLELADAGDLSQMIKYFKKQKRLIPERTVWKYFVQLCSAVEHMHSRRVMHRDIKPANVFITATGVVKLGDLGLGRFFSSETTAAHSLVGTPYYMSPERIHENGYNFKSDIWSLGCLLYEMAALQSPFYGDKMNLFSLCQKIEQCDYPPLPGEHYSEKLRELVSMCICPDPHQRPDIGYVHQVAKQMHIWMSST
Chain of Epidermal growth factor receptor (Homo sapiens) (P00533 whole entry): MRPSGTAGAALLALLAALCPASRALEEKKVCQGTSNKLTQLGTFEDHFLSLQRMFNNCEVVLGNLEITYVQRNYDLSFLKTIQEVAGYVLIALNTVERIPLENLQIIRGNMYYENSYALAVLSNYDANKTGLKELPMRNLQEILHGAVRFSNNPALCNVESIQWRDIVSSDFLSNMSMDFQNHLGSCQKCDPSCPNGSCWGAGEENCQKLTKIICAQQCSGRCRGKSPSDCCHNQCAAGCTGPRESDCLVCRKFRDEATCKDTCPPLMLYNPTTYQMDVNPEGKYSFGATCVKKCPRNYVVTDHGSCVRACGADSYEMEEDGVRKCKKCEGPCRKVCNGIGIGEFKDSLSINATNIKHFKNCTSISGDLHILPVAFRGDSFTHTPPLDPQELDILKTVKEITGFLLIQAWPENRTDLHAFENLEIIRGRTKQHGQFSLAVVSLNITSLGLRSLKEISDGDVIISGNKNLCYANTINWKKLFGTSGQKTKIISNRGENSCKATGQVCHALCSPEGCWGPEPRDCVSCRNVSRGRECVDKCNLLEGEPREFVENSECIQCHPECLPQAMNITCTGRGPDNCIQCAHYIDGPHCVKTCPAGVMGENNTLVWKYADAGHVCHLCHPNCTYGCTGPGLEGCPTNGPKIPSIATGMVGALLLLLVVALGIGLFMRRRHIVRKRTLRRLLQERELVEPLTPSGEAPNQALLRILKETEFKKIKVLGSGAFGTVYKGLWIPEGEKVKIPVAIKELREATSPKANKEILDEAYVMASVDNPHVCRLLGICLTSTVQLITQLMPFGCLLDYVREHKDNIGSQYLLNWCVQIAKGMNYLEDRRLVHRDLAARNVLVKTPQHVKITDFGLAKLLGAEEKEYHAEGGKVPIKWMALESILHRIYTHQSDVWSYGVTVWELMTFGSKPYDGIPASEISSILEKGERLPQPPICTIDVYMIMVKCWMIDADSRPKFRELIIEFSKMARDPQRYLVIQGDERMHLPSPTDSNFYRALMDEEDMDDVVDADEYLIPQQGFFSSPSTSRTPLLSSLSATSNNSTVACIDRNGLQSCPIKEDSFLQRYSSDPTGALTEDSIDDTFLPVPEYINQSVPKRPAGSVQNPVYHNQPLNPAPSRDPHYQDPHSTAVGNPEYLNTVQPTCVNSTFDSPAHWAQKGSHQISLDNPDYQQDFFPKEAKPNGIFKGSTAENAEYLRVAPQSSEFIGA
Chain of Tyrosine-protein kinase Lyn (Homo sapiens) (P07948 2-512 limits assumed): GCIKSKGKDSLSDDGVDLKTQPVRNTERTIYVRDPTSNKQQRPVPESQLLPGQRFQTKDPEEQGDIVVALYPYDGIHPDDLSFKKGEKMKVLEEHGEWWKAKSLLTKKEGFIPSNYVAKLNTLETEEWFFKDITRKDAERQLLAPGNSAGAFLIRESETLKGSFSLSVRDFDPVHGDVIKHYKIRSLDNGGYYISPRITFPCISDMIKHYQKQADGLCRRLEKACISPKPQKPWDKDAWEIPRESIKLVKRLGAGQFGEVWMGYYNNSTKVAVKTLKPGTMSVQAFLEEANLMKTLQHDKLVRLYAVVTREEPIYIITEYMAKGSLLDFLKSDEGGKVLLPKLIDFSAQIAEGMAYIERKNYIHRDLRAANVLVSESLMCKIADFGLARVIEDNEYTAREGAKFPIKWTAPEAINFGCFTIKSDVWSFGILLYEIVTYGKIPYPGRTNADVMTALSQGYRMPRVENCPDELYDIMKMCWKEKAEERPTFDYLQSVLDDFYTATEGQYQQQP
Chain of Ephrin type-B receptor 4 (Homo sapiens) (P54760 whole entry): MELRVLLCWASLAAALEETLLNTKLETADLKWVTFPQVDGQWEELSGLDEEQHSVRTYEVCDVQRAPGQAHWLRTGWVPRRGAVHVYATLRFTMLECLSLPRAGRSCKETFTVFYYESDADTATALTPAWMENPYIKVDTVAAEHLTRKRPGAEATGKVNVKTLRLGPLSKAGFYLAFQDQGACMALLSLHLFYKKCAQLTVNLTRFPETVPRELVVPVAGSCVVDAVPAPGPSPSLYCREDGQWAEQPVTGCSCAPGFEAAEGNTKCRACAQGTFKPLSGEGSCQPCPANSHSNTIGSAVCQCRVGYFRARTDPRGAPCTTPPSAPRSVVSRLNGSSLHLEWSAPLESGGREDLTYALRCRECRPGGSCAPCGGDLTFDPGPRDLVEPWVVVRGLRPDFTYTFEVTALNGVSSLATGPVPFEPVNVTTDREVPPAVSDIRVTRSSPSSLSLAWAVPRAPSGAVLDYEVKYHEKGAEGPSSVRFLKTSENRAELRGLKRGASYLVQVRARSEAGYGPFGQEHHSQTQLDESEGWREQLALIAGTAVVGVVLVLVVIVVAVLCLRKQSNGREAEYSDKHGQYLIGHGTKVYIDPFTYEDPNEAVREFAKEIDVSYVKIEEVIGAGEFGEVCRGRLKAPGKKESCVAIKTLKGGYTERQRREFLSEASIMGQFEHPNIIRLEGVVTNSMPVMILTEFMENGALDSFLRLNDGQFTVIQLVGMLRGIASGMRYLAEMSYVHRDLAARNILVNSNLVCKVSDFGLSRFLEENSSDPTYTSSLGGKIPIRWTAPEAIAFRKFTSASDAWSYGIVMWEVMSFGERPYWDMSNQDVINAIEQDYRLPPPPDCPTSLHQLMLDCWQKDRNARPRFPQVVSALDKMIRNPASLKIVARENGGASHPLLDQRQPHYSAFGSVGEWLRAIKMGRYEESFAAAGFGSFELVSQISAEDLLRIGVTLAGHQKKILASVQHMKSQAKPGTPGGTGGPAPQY
Chain of Tyrosine-protein kinase Blk (Homo sapiens) (P51451 2-505 limits assumed): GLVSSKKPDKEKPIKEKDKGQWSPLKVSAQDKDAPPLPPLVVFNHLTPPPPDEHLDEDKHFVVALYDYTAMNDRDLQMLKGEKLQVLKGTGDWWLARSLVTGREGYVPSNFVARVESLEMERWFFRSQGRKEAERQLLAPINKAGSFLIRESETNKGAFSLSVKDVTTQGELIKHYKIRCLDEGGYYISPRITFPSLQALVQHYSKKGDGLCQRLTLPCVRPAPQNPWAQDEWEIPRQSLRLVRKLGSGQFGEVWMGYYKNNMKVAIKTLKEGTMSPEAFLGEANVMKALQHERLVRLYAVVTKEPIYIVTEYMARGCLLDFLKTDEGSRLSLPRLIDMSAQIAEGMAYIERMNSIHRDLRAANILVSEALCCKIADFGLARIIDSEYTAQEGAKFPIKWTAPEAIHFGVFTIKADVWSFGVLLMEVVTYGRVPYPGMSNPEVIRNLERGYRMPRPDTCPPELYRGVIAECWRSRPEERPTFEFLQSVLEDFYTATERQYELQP
Chain of Casein kinase I isoform delta (Homo sapiens) (P48730 whole entry, looked up, canonical isoform): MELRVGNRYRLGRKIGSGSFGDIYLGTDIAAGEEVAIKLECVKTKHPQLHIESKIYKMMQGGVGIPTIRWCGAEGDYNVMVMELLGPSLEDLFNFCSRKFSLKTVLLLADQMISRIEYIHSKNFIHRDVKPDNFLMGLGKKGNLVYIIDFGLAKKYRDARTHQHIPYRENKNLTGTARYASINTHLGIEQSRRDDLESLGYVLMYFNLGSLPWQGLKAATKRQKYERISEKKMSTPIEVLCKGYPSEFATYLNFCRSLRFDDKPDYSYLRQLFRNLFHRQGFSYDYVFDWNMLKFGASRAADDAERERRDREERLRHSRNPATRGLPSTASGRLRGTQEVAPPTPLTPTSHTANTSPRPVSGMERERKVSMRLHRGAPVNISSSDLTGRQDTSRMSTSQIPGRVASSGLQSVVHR

CCN1C(=O)C(C)(C)c2cc3[nH]c4c(c3cc21)CCCc1c(C)n[nH]c1-4
IC50 (MCF7): 0.1 µM | IC50 (HCT-116 [1]): 0.07 µM | IC50 (MOLT-4): 0.11 µM | inhibition in vivo at 1 mg/kg (HCT-116 [2]): 52% | Activity [3]: 98% | Activity [4]: 103% | inhibition in vivo at 5 mg/kg (HCT-116 [5]): 92% | Activity [6]: 71% | Activity [7]: 23% | Activity (Homo sapiens [8]): 113% | Activity [9]: 9% | Activity [10]: 62% | Activity [11]: 86% | Activity [12]: 96% | Activity [13]: 106% | Activity [14]: 107% | Activity [15]: 81% | Activity [16]: 97% | Activity [17]: 107% | Activity [18]: 107% | Activity [19]: 58% | Activity [20]: 99% | Activity [21]: 98% | Activity [22]: 114% | Activity [23]: 109% | Activity [24]: 60% | Activity [25]: 102% | Activity [26]: 102% | Activity [27]: 96% | Activity [28]: 95% | Activity [29]: 91% | Activity [30]: 103% | Activity (Homo sapiens [31]): 99% | Activity [32]: 95% | Activity (Homo sapiens [33]): 100% | Activity [34]: 124% | Activity [35]: 104% | Activity [36]: 127% | Activity (Homo sapiens [37]): 100%
